Assays:
[1] = Noncompetitive inhibitory activity against Inosine-5'-monophosphate dehydrogenase using NAD as viable substrate
[2] = Cytotoxicity against P388 cells in culture; type: cell-based; conditions: mouse, read-out: ID50 (the source's name)
Procedure, shortened: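 P388 cells in log-phase growth exposed in culture to each monophosphate or dinucleotide.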

[3] = Uncompetitive Inhibitory activity against Inosine-5'-monophosphate dehydrogenase using IMP as viable substrate
[4] = Uncompetitive (mixed) inhibitory activity against Inosine-5'-monophosphate dehydrogenase using NAD as viable substrate
[5] = Noncompetitive inhibitory activity against Inosine-5'-monophosphate dehydrogenase using NAD as viable substrate
[6] = Noncompetitive Inhibitory activity against Inosine-5'-monophosphate dehydrogenase using IMP as viable substrate
[7] = Inhibitory activity against Inosine-5'-monophosphate dehydrogenase using NAD as viable substrate; Inactive
[8] = Inhibitory activity against Inosine-5'-monophosphate dehydrogenase using IMP as viable substrate; Inactive
[9] = Competitive Inhibitory activity against Inosine-5'-monophosphate dehydrogenase using IMP as viable substrate
[10] = Inhibitory activity against Inosine-5'-monophosphate dehydrogenase using NAD as viable substrate; Inactive.
[11] = Inhibitory activity against Inosine-5'-monophosphate dehydrogenase using IMP as viable substrate; Inactive.

## NC(=O)c1csc([C@H]2O[C@@H](COP(=O)(O)OP(=O)(O)OC[C@H]3O[C@@H](n4cnc5c(N)ncnc54)[C@H](O)[C@@H]3O)[C@H](O)[C@@H]2O)n1
[1]
  Ki: 0.24 µM
[2]
  CC50: 7.5 µM
[3]
  Ki: 0.13 µM

## NC(=O)c1c[se]c(C2O[C@@H](COP(=O)(O)OP(=O)(O)OC[C@H]3OC(n4cnc5c(N)ncnc54)[C@H](O)[C@@H]3O)[C@H](O)[C@@H]2O)n1 (stereo not given in full)
[1]
  Ki: 0.04 µM
[2]
  CC50: 9.8 µM
[3]
  Ki: 0.05 µM

## NC(=O)c1c[se]c([C@H]2O[C@@H](COP(=O)(O)OP(=O)(O)OC[C@H]3O[C@@H](c4nc(C(N)=O)c[se]4)[C@H](O)[C@@H]3O)[C@H](O)[C@@H]2O)n1
[2]
  CC50: 0.6 µM
[3]
  Ki: 190 µM
[4]
  Ki: 240 µM

## NC(=O)c1c[se]c([C@@H]2O[C@H](COP(=O)(O)O)[C@@H](O)[C@H]2O)n1
[2]
  CC50: 1.4 µM
[5]
  Ki: 470 µM
[6]
  Ki: 170 µM

## NC(=O)c1ncn(C2O[C@H](COP(=O)(O)OP(=O)(O)OC[C@H]3OC(n4cnc5c(N)ncnc54)[C@H](O)[C@@H]3O)[C@H](O)[C@@H]2O)c1N (stereo not given in full)
[2]
  CC50: 78 µM
[7]
  Ki: Not Active
[8]
  Ki: Not Active

## NC(=O)c1ncn([C@@H]2O[C@H](COP(=O)(O)O)[C@@H](O)[C@H]2O)n1 [RIBAVIRIN MONOPHOSPHATE]
[1]
  Ki: 2.24 µM
[2]
  CC50: 65 µM
[9]
  Ki: 4.18 µM

## NC(=O)c1ncn([C@@H]2O[C@H](COP(=O)(O)O)[C@@H](O)[C@H]2O)c1N
[2]
  CC50: > 220 µM
[10]
  Ki: Not Active
[11]
  Ki: Not Active

## NC(=O)c1csc([C@H]2O[C@@H](COP(=O)(O)OP(=O)(O)OC[C@H]3O[C@@H](c4nc(C(N)=O)cs4)[C@H](O)[C@@H]3O)[C@H](O)[C@@H]2O)n1
[2]
  CC50: 4.6 µM
[3]
  Ki: 140 µM
[4]
  Ki: 370 µM

## NC(=O)c1csc([C@@H]2O[C@H](COP(=O)(O)O)[C@@H](O)[C@H]2O)n1
[2]
  CC50: 10 µM
[5]
  Ki: 405 µM
[6]
  Ki: 265 µM

## NC(=O)c1ncn(C2O[C@H](COP(=O)(O)OP(=O)(O)OC[C@H]3OC(n4cnc5c(N)ncnc54)[C@H](O)[C@@H]3O)[C@H](O)[C@@H]2O)n1 (stereo not given in full)
[1]
  Ki: 235 µM
[2]
  CC50: 40 µM
[6]
  Ki: 148 µM
